Results taken from ChEMBL document CHEMBL1122280, “Analogues of hycanthone and lucanthone as antitumor agents” (1983).

How the values were obtained:
P388 [1] = test: In vivo antitumor activity against P-388 lymphocytic leukemia in mice treated with a dose of 12.5 mg/kg; format: functional, Mus musculus
Outline: (§1)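 Mice bearing P-388 leukemia were dosed once daily for 5 days, or once daily for 9 days for the two reference parent drugs. Activity is expressed as a T/C value.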

P388 [2] = test: In vivo antitumor activity against P-388 lymphocytic leukemia in mice treated with a dose of 25 mg/kg; format: functional, Mus musculus; outline: as §1
P388 [3] = test: In vivo antitumor activity against P-388 lymphocytic leukemia in mice treated with a dose of 50 mg/kg; format: functional, Mus musculus; outline: as §1
P388 [4] = test: In vivo antitumor activity against P-388 lymphocytic leukemia in mice treated with a dose of 50 mg/kg for 2 days; format: functional, Mus musculus; details: in the assay text read “for 5 days” for “for 2 days”
P388 [5] = test: In vivo antitumor activity against P-388 lymphocytic leukemia in mice treated with a dose of 200 mg/kg for 5 days
P388 [6] = test: In vivo antitumor activity against P-388 lymphocytic leukemia in mice treated with a dose of 100 mg/kg for 2 days; format: functional, Mus musculus; details: in the assay text read “for 5 days” for “for 2 days”
P388 [7] = test: In vivo antitumor activity against P-388 lymphocytic leukemia in mice treated with a dose of 25 mg/kg for 2 days; format: functional, Mus musculus; details: in the assay text read “for 5 days” for “for 2 days”
P388 [8] = test: In vivo antitumor activity against P-388 lymphocytic leukemia in mice treated with a dose of 18.75 mg/kg for 2 days; format: functional, Mus musculus
Outline: (§2)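 P-388 leukemia-bearing mice received the drug on only 2 days, day 1 and day 4 after inoculation. Activity is expressed as a T/C value.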

P388 [9] = test: In vivo antitumor activity against P-388 lymphocytic leukemia in mice treated with a dose of 75 mg/kg for 2 days; format: functional, Mus musculus; outline: as §2
P388 [10] = test: In vivo antitumor activity against P-388 lymphocytic leukemia in mice treated with a dose of 9.88 mg/kg for 2 days; format: functional, Mus musculus; outline: as §2
P388 [11] = test: In vivo antitumor activity against P-388 lymphocytic leukemia in mice treated with a dose of 37.5 mg/kg for 2 days; format: functional, Mus musculus; outline: as §2
P388 [12] = test: In vivo antitumor activity against P-388 lymphocytic leukemia in mice treated with a dose of 100 mg/kg; format: functional, Mus musculus; outline: as §1
P388 [13] = test: In vivo antitumor activity against P-388 lymphocytic leukemia in mice treated with a dose of 200 mg/kg; format: functional, Mus musculus; outline: as §1
P388 [14] = test: In vivo antitumor activity against P-388 lymphocytic leukemia in mice treated with a dose of 60 mg/kg; format: functional, Mus musculus; outline: as §1

CCN(CC)CCNc1ccc(C)c2oc3ccc(O)cc3c(=O)c12
T/C (P388 [1]): 106 | T/C (P388 [2]): 106 | T/C (P388 [3]): 117

CN(C)CCNc1ccc(CO)c2sc3ccc(O)cc3c(=O)c12
T/C (P388 [4]): 175 | T/C (P388 [5]): 222 | T/C (P388 [6]): 194 | T/C (P388 [7]): 160

CCN(CC)CCNc1ccc(CO)c2sc3ccc(O)cc3c(=O)c12
T/C (P388 [8]): 207 | T/C (P388 [9]): 207 | T/C (P388 [10]): 163 | T/C (P388 [11]): 179

Cc1ccc(NCCN(C)C)c2c(=O)c3cc(O)ccc3oc12
T/C (P388 [1]): 99 | T/C (P388 [2]): 106 | T/C (P388 [3]): 108

CCN(CC)CCNc1ccc(CO)c2oc3ccc(O)cc3c(=O)c12
T/C (P388 [3]): 181 | T/C (P388 [12]): 214 | T/C (P388 [13]): 163

CN(C)CCNc1ccc(CO)c2sc3ccccc3c(=O)c12
T/C (P388 [2]): 94 | T/C (P388 [3]): 114 | T/C (P388 [12]): 150

CN(C)CCNc1ccc(CO)c2oc3ccc(O)cc3c(=O)c12
T/C (P388 [3]): 170 | T/C (P388 [13]): 128

CCN(CC)CCNc1ccc(CO)c2sc3ccccc3c(=O)c12 [HYCANTHONE]
T/C (P388 [14]): 165

CCN(CC)CCNc1ccc(C)c2sc3ccccc3c(=O)c12 [LUCANTHONE]
T/C (P388 [12]): 158
